Results from ChEMBL document CHEMBL5376013, “Design, synthesis and biological evaluation of novel morpholinopyrimidine-5-carbonitrile derivatives as dual PI3K/mTOR inhibitors” (RSC Med Chem, 2024).

How the values were obtained:
Assay type in all cases: functional
Conditions in all cases: read-out: GI
U-251 = assay: Antitumor activity against human U-251 cells assessed as growth inhibition at 10 uM relative to control
How it was run: (§1)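 Drug exposure 48 h at 37 °C, 5% CO2. Adherent cells fixed with cold TCA (10% final), suspension cells with TCA (16% final). Stained with 0.4% SRB in 1% acetic acid, dissolved in 10 mM Tris, A515. Growth relative to time-zero and untreated control.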

SNB-75 = assay: Antitumor activity against human SNB-75 cells assessed as growth inhibition at 10 uM relative to control; how it was run: as §1
SK-MEL-2 = assay: Antitumor activity against human SK-MEL-2 cells assessed as growth inhibition at 10 uM relative to control
How it was run: (§2)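 After drug addition, plates were incubated 48 h at 37 °C under 5% CO2. Adherent cells were fixed with cold TCA (10% final, 60 min, 4 °C) and suspension cells with 16% final TCA. Staining used 0.4% SRB in 1% acetic acid, solubilized in 10 mM trizma, read at A515. Percent growth was calculated from time-zero, control and treated absorbances.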

UO-31 = assay: Antitumor activity against human UO-31 cells assessed as growth inhibition at 10 uM relative to control; how it was run: as §1
SW-620 = assay: Antitumor activity against human SW-620 cells assessed as growth inhibition at 10 uM relative to control; how it was run: as §1
HCT-15 = assay: Antitumor activity against human HCT-15 cells assessed as growth inhibition at 10 uM relative to control; how it was run: as §2
IGROV-1 = assay: Antitumor activity against human IGROV-1 cells assessed as growth inhibition at 10 uM relative to control; how it was run: as §2
BT-549 = assay: Antitumor activity against human BT-549 cells assessed as growth inhibition at 10 uM relative to control; how it was run: as §2
SK-MEL-5 = assay: Antitumor activity against human SK-MEL-5 cells assessed as growth inhibition at 10 uM relative to control; how it was run: as §1
MCF7 = assay: Antitumor activity against human MCF7 cells assessed as growth inhibition at 10 uM relative to control; how it was run: as §2
K562 = assay: Antitumor activity against human K562 cells assessed as growth inhibition at 10 uM relative to control; how it was run: as §2
CAKI-1 = assay: Antitumor activity against human CAKI-1 cells assessed as growth inhibition at 10 uM relative to control; how it was run: as §2
MOLT-4 = assay: Antitumor activity against human MOLT-4 cells assessed as growth inhibition at 10 uM relative to control; how it was run: as §2
HT-29 = assay: Antitumor activity against human HT-29 cells assessed as growth inhibition at 10 uM relative to control; how it was run: as §2
NCI-H226 = assay: Antitumor activity against human NCI-H226 cells assessed as growth inhibition at 10 uM relative to control; how it was run: as §2
KM12 = assay: Antitumor activity against human KM12 cells assessed as growth inhibition at 10 uM relative to control; how it was run: as §2
HCC 2998 = assay: Antitumor activity against human HCC 2998 cells assessed as growth inhibition at 10 uM relative to control; how it was run: as §2
RPMI-8226 = assay: Antitumor activity against human RPMI-8226 cells assessed as growth inhibition at 10 uM relative to control; how it was run: as §2
SF-539 = assay: Antitumor activity against human SF-539 cells assessed as growth inhibition at 10 uM relative to control; how it was run: as §2
786-0 = assay: Antitumor activity against human 786-0 cells assessed as growth inhibition at 10 uM relative to control; how it was run: as §2
OVCAR-8 = assay: Antitumor activity against human OVCAR-8 cells assessed as growth inhibition at 10 uM relative to control; how it was run: as §2
CCRF-CEM = assay: Antitumor activity against human CCRF-CEM cells assessed as growth inhibition at 10 uM relative to control; how it was run: as §2
T47D = assay: Antitumor activity against human T47D cells assessed as growth inhibition at 10 uM relative to control; how it was run: as §1
MDA-MB-435 = assay: Antitumor activity against human MDA-MB-435 cells assessed as growth inhibition at 10 uM relative to control; how it was run: as §2
OVCAR-5 = assay: Antitumor activity against human OVCAR-5 cells assessed as growth inhibition at 10 uM relative to control; how it was run: as §2
A549 = assay: Antitumor activity against human A549 cells assessed as growth inhibition at 10 uM relative to control; how it was run: as §2
OVCAR-3 = assay: Antitumor activity against human OVCAR-3 cells assessed as growth inhibition at 10 uM relative to control; how it was run: as §2
NCI-H522 = assay: Antitumor activity against human NCI-H522 cells assessed as growth inhibition at 10 uM relative to control; how it was run: as §2
SK-MEL-28 = assay: Antitumor activity against human SK-MEL-28 cells assessed as growth inhibition at 10 uM relative to control; how it was run: as §1
HOP-62 = assay: Antitumor activity against human HOP-62 cells assessed as growth inhibition at 10 uM relative to control; how it was run: as §2
NCI-H23 = assay: Antitumor activity against human NCI-H23 cells assessed as growth inhibition at 10 uM relative to control; how it was run: as §2
MDA-MB-231 = assay: Antitumor activity against human MDA-MB-231 cells assessed as growth inhibition at 10 uM relative to control; how it was run: as §2
NCI-H322M = assay: Antitumor activity against human NCI-H322M cells assessed as growth inhibition at 10 uM relative to control; how it was run: as §2
NCI-H460 = assay: Antitumor activity against human NCI-H460 cells assessed as growth inhibition at 10 uM relative to control; how it was run: as §2
Hs-578T = assay: Antitumor activity against human Hs-578T cells assessed as growth inhibition at 10 uM relative to control; how it was run: as §2
RXF 393 = assay: Antitumor activity against human RXF 393 cells assessed as growth inhibition at 10 uM relative to control; how it was run: as §2
HCT-116 = assay: Antitumor activity against human HCT-116 cells assessed as growth inhibition at 10 uM relative to control; how it was run: as §2
COLO 205 = assay: Antitumor activity against human COLO 205 cells assessed as growth inhibition at 10 uM relative to control; how it was run: as §2
SNB-19 = assay: Antitumor activity against human SNB-19 cells assessed as growth inhibition at 10 uM relative to control; how it was run: as §1
SR = assay: Antitumor activity against human SR cells assessed as growth inhibition at 10 uM relative to control; how it was run: as §1
Malme-3M = assay: Antitumor activity against human Malme-3M cells assessed as growth inhibition at 10 uM relative to control; how it was run: as §2
EKVX = assay: Antitumor activity against human EKVX cells assessed as growth inhibition at 10 uM relative to control; how it was run: as §2
MDA-MB-468 = assay: Antitumor activity against human MDA-MB-468 cells assessed as growth inhibition at 10 uM relative to control; how it was run: as §2
SN12C = assay: Antitumor activity against human SN12C cells assessed as growth inhibition at 10 uM relative to control; how it was run: as §1
HL-60 = assay: Antitumor activity against human HL-60 cells assessed as growth inhibition at 10 uM relative to control; how it was run: as §2
LOX IMVI = assay: Antitumor activity against human LOX IMVI cells assessed as growth inhibition at 10 uM relative to control; how it was run: as §2

Measured: inhibition of growth at 10 µM

N#Cc1c(-c2ccc(Cl)cc2)nc(N/N=C2/C(=O)Nc3ccc(Cl)cc32)nc1N1CCOCC1
15.2%: NCI-H23
16.8%: LOX IMVI
11.2%: Malme-3M
32.5%: UO-31
13.9%: EKVX
1%: HCT-15 | MCF7 | COLO 205
31.3%: SNB-75
10.5%: NCI-H226
17.1%: MDA-MB-231
< 1%: all other assays above
